# Most compounds without a hit are left out; they make up all but 4.5% or so of the library.
# TAAR1 antag = human TAAR1 antagonists, primary screen, Fluo-8 calcium fluorescence, CHO RD-HGA16 cells; antagonist; Trace amine-associated receptor 1 (Homo sapiens), Q96RJ0; inhibition, % at 3 µM; 360,000 compounds, 1.5% hits;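 active = inhibition above a per-plate cutoff, the mean inhibition of test compounds on that plate plus 3 SD, cut at about 49% in these data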;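 note: 0% = DMSO plus EC80 beta-PEA response and 100% = DMSO alone without agonist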
# Target sequence (Q96RJ0 whole entry, looked up): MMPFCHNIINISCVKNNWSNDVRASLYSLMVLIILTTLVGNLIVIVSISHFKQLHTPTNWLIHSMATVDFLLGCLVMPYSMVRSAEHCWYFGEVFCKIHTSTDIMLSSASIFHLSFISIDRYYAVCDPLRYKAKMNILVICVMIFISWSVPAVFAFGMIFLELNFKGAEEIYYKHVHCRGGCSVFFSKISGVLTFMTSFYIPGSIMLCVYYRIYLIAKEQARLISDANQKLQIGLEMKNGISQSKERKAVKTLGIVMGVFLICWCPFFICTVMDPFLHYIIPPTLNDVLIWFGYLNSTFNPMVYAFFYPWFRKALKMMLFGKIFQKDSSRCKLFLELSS
#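 Test system: RD-HGA16 CHO cells with stable hTAAR1 and Gα16 / Probe or stimulus: EC80 β-phenethylamine stimulus / Times: seeding 17-24 h prior, 75-min 37 °C, 30-min RT dye loading / Detection: Fluo-8 calcium-sensitive fluorescence / Read-out basis: % inhibition scaled between DMSO and EC80 PEA controls / Repeats: singlicate, one well per test compound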
# GPR7 antag = GPR7 receptor antagonists, primary screen, cell-based, fluorescence, single concentration; GPR7-expressing cells, fluorescence antagonist assay; 290,000 compounds, 1.1% hits; Neuropeptides B/W receptor type 1 (Homo sapiens), P48145; inhibition, % at 4.4 µM; AID 1861, 2009; in the data active = inhibition above about 16%, passing the limit was not always enough;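 note: cells stimulated with the agonist NPW; 0% = agonist with vehicle and 100% = vehicle without agonist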
# Target sequence (P48145 whole entry, looked up): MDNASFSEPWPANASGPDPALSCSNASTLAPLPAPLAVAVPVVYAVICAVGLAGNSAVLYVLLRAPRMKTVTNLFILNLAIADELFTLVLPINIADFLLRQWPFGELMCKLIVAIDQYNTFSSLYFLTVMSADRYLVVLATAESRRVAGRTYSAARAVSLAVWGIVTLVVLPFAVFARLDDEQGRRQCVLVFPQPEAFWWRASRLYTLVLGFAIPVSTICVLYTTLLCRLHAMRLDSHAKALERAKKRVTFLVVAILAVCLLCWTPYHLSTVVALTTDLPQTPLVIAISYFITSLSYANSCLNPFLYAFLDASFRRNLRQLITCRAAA
# OX1R antag-1 = antagonists of human orexin 1 receptor (OX1R); 330,000 compounds, 1.8% hits; AID 485270, 2010; OX1R-expressing cells, FRET antagonist read-out; inhibition, % at 6.6 µM; Orexin/Hypocretin receptor type 1 (Homo sapiens), O43613; in the data active = inhibition mostly above about 38%, no sharp cut-off; inactive = mostly below about 40%;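 note: 0% = agonist challenge alone and 100% = reference antagonist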
# OX1R antag-2 = OX1R (HCRTR1) antagonists, primary screen, fluorescence, CHO/OX1R cells, Fluo-8 calcium, orexin A; Orexin/Hypocretin receptor type 1 (Homo sapiens), O43613; Fluo-8 calcium fluorescence; inhibition, % at 5 µM; 330,000 compounds, 0.43% hits; AID 434989, 2010;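 active = inhibition above its plate's threshold, mean inhibition of all tested compounds on the plate plus 3 SD, cut at about 37% in these data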;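 note: 0% = orexin A challenge wells and 100% = SB-334867-A antagonist wells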
# TAAR1 ag = human TAAR1 agonists, primary screen, Fluo-8 calcium fluorescence, CHO RD-HGA16 cells | vehicle wells 0%, saturating PEA agonist 100% | 360,000 compounds, 0.99% hits | AID 624467, 2012 | activation, % at 3 µM | Trace amine-associated receptor 1 (Homo sapiens), Q96RJ0;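 active = activation above the mean activation of all test compounds in the run plus 3 SD, cut at about 38% in these data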
#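 Assay system – CHO-derived RD-HGA16 cells with stable Gα16 and human TAAR1 · Compound dosing – one-point dosing at 3 µM (nominal) · Incubation – 17-24 h seeding, 75 min 37 °C dye, 30 min RT · Measured by – kinetic Fluo-8 calcium fluorescence · Control set – DMSO vehicle as 0%, PEA at EC100 as 100% · Repeats – single well for each compound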
# CHO parental Ca = ATP-evoked calcium signal inhibitors, parental CHO, primary screen, counter-screen for OX1R antagonist project, cell-based, fluorescence, Fluo-8 calcium dye | 330,000 compounds, 0.63% hits | parental CHO-K1, ATP-induced calcium, Fluo-8 fluorescence | AID 463079, 2010 | inhibition, % at 5.6 µM;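 active = inhibition above that plate's mean sample inhibition plus 3 SD, cut at about 26% in these data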;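 note: 0% = ATP-challenged DMSO wells and 100% = DMSO wells without ATP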
#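 Test system: untransfected parental CHO cell line; also added: ATP stimulus; dosing: 5.6 µM, single dose; signal: calcium-sensitive Fluo-8 fluorescence; measure: percent inhibition of ATP-evoked calcium rise, normalized to controls; benchmarks: low control ATP plus DMSO, high control DMSO only; replication: one well per compound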
# * = called active by the depositor; · = no result shown.
SMILES,TAAR1 antag,GPR7 antag,OX1R antag-1,OX1R antag-2,TAAR1 ag,CHO parental Ca
COc1ccc(C2=Nn3c(nnc3-c3ccccc3F)SC2)cc1OC1CCCC1,66*,·,23,32,3,-12
COc1ccc(CNC(=O)COC(=O)c2cc(-c3cccs3)nc3ccccc23)cc1OC,34,1,48*,10,16,-10
CCCCSc1cnn(-c2ccccc2)c(=O)c1SCCCC,12,-21,2,-25,5,30*
Cc1ccc(C(=O)OCC(=O)c2c[nH]c3ccccc23)cc1S(=O)(=O)N1CCOCC1,37,·,·,·,15,·
C=C1[C@@H](OC(C)=O)C=C[C@@]2(C)C=CC(=O)[C@@](C)(OC(C)=O)[C@@H]2[C@@H](OC(C)=O)[C@]2(O)[C@@H](C)C(=O)O[C@H]2[C@H]1Cl,-10,·,·,·,0,·
CCOC(=O)C1CCCN(c2nc3c(C)cccn3c(=O)c2/C=C(\C#N)C(=O)NCc2ccco2)C1 (centres undefined),46,-2,27,-51,52*,-38
CCN(CC)c1ccc(-c2nnc(SCC(=O)N(CCOC)c3c(N)n(CC(C)C)c(=O)[nH]c3=O)o2)cc1,1,·,57*,-26,-1,-23
CCC(=O)NC(=S)Nc1ccccc1OC,-7,8,14,4,6,-10
Cc1nc(Cc2nnc(SCC(=O)N3c4ccccc4NC(=O)C3(C)C)o2)cs1,8,·,·,·,1,·
CCOc1ccc(CN(C)C(=O)NNC(=O)c2ccc(C)cc2)cc1OC,-7,0,14,-10,0,4
O=C(CCC1CCCCC1)NCCN1C2=NC[C@H](Cc3ccccc3)N2C[C@H]1Cc1ccc(O)cc1,-9,29,34,-16,24,-26
CC(C)(C)c1cc[n+](C2=C([O-])c3ccccc3C(=O)/C2=N\S(=O)(=O)c2ccccc2)cc1,15,-5,67*,-22,1,-11
N#C/C(=C\c1ccc(Cl)c([N+](=O)[O-])c1)c1ccccn1,-15,-6,71*,-8,2,-20
O=C(NCCCN1CCOCC1)c1sc2cc(Cl)ccc2c1Cl,7,0,9,-35,7,-1
O=C(NCC(c1cccs1)N1CCOCC1)c1cc(-c2ccc(F)cc2)nc2ccccc12 (centres undefined),42,20*,13,-26,5,-22
CC(/C=N/NC(=O)c1ccncc1)=C\c1ccc(C(C)C)cc1,49*,3,11,-1,18,-7
COC(=O)c1cc2c(c3c4ccccc4n(S(=O)(=O)c4ccccc4)c13)C(=O)N(Cc1ccc(N(C)C)cc1)C2,-26,·,·,·,-2,·
CC(CCc1ccccn1)(CCc1ccccn1)C(=O)c1ccccc1,53*,·,·,·,8,·
CC1CCCCC1NC(=S)Nc1ccc(SC(F)F)cc1 (centres undefined),41,5,63,40*,7,32
COc1ccccc1-c1cnc(C(O)c2ccc(Cl)cc2C)[nH]1 (centres undefined),-25,·,·,·,8,·
CC1(C)OC(=O)C2=C(C[C@@H](C3CCCCC3)O[C@H]2c2ccc(F)cc2)O1,40,·,·,·,6,·
CS(=O)(=O)C1=NSC2=NC(=O)/C(=C\c3cccn3-c3ccccc3Cl)C(=N)N21,21,-16,64*,-24,5,-14
Cc1sc2ncnc(N3CCC(C(=O)NNC(=O)COc4ccccc4Cl)CC3)c2c1C,43,·,26,10,11,-5
O=C(/C=C/Nc1ccccc1)c1ccc(Oc2ncccn2)cc1,-29,4,4,-24,43*,-11
O=C(COC(=O)c1ccc[nH]c1=O)Nc1ccc(N2CCCCC2)cc1,-7,·,3,-10,0,3
SMILES,TAAR1 antag,GPR7 antag,OX1R antag-1,OX1R antag-2,TAAR1 ag,CHO parental Ca
N#Cc1cccc(C(=O)C(=O)N2CCN(c3ccccc3)CC2)c1,-11,·,·,·,0,·
CNC(=O)c1ccsc1NC(=O)c1ccc2c(c1)CCCC2,51*,-18,40,-10,3,-2
CC(=O)C1=C(C)N(Cc2ccc(Br)cc2)C(=S)NC1c1cccc(F)c1 (centres undefined),27,·,·,·,-1,·
CCOC(=O)c1cnc(-n2nc(C)cc2C)nc1NC,-4,-11,7,-11,18,-4
Cc1cc(C)cc(NC(=O)c2ccc(CSc3nnc(C)s3)cc2)c1,66*,10,8,-1,13,-3
CCOC(=O)NNc1ccc2nonc2c1[N+](=O)[O-],·,-7,35*,-14,·,-13
COc1ccc(CCC(=O)Nc2nc3ccccc3[nH]2)cc1,21,-13,-1,21,10,70*
CC(C)NS(=O)(=O)c1ccc(CCC(=O)Nc2cc(Cl)ccc2Oc2ccccc2)cc1,·,5,59,31,·,44*
COCCCN1C(=O)C(CC(=O)NCc2cccs2)CC(C(=O)N(C)C)=C1C (centres undefined),0,·,·,·,1,·
COc1cccc(/C=N/Nc2nnc(C)n2N)c1OCc1ccccc1Cl,-22,-1,67*,-1,1,2
Cc1oc2c(c1C(=O)c1ccc(Cl)cc1)C(=O)C(=O)c1ccccc1-2,28,28*,·,·,13,·
Cc1ccccc1NC(=O)CSc1nnc2ccc(-c3ccccn3)nn12,-43,·,55*,-43,8,-11
Cc1ccccc1S(=O)(=O)NC(=O)C1(C)CCN1C(=O)COc1ccc(Cl)cc1 (centres undefined),-9,·,·,·,2,·
CC(=O)NC(c1ccccc1)c1nc(-c2cccs2)cs1 (centres undefined),-26,·,·,·,0,·
COc1ccc2c(c1)C(NC(=O)C(F)(F)F)CC21CCCCC1 (centres undefined),-17,·,·,·,-3,·
COc1cc(Nc2ccccc2Cl)c([N+](=O)[O-])nc1[N+](=O)[O-],-23,-13,41*,-8,-2,-16
NS(=O)(=O)c1ccc(N/N=C/c2ccc(O)cc2O)c([N+](=O)[O-])c1,10,1,20,4,3,1
O=C(O)c1cccc(N2C(=O)c3ccc(Oc4ccc(Cl)cc4)cc3C2=O)c1,2,-14,7,0,10,-4
CCOCCCNC(=O)c1cc2c(s1)-c1ccccc1SC2,-4,-5,0,-28,1,-14
COc1ccc(S(=O)(=O)N2CCN(c3ccccn3)CC2)cc1[N+](=O)[O-],-2,-11,5,-12,0,-16
COc1ccc2c(c1)c(C(C)=O)c(C)n2CCc1ccccc1,15,-13,20,-9,0,6
COc1cccc(C(=O)N2CCC[C@@H]2C(=O)N2CCC[C@@H]2C(=O)NCc2ccccc2Cl)c1,5,·,·,·,11,·

# Screens from PubChem BioAssay.
